Experiments:
[1] = target: T1, 5-hydroxytryptamine receptor 1A (Homo sapiens, UniProt P08908); assay: Mean negative logarithim of binding affinity was measured for the human 5-hydroxytryptamine 1A receptor; n>/=3
T1 sequence (P08908 whole entry): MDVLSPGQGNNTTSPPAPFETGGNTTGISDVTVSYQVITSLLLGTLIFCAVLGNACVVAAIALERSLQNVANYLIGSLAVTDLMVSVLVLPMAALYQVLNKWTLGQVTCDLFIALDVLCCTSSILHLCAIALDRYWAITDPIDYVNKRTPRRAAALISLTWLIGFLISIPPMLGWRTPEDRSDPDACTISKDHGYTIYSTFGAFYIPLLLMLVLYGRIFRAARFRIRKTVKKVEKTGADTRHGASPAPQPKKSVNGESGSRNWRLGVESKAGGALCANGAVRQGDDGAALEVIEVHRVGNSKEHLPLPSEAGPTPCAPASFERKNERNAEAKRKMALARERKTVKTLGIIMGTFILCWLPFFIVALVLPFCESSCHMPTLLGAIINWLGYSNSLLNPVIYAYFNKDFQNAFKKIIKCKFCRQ

[2] = target: T2, 5-hydroxytryptamine receptor 1A (Homo sapiens) (UniProt P08908); assay: Mean intrinsic activity was measured for the human 5-hydroxytryptamine 1A receptor; n=3
T2 sequence (whole entry): T1 sequence (P08908 whole entry)
How it was run: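 [35S]-GTPγS binding in HEK293 cells expressing the human 5-HT1A receptor. Intrinsic activity is the mean of three experiments, each within 0.1 of the mean.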

[3] = target: Sodium-dependent serotonin transporter (Rattus norvegicus, UniProt P31652); assay: Mean negative logarithim of binding affinity was measured for the rat serotonin transporter; n>/=3
[4] = target: Beta-2 adrenergic receptor (Homo sapiens, UniProt P07550); assay: Binding affinity for human beta-2 adrenergic receptor by displacing [125I]iodocyanopindolol expressed in hamster CHO cells; format: cell-based
Chain of Beta-2 adrenergic receptor (P07550 whole entry): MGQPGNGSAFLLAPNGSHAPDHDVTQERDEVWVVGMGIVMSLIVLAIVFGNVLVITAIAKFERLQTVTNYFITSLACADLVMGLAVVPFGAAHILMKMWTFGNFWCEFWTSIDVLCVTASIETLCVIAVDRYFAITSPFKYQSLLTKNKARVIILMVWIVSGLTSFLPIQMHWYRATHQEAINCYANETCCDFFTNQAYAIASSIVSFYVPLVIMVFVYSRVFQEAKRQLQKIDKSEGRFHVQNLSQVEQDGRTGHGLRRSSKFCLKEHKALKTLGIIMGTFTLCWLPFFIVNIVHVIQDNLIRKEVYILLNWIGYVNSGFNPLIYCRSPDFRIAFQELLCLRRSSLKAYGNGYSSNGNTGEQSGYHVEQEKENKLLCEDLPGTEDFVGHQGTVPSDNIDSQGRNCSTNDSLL

Chain of Sodium-dependent serotonin transporter (P31652 whole entry): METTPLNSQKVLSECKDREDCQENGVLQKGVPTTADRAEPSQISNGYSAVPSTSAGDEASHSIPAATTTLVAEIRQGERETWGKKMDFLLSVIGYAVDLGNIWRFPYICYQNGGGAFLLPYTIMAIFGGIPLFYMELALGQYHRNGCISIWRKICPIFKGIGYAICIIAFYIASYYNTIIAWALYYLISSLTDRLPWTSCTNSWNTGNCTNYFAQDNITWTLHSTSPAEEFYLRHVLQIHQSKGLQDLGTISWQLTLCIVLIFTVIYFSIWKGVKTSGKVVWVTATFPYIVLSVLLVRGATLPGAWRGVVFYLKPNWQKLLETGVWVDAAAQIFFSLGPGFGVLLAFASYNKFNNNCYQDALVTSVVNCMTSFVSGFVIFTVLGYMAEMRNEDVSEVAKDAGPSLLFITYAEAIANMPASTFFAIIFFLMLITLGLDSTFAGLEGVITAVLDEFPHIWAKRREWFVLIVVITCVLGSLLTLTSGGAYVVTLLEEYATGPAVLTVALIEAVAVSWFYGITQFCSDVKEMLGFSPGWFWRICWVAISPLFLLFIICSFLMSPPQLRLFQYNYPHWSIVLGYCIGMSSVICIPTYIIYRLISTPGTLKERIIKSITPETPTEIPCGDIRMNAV

Ki [1] | IA [2] | Ki [3] | SMILES | Ki [4]
100 nM |  |  | O=C1COc2ccc(OC3CCN(CCOc4ccnc5ccccc45)CC3)cc2N1 | 
 | 0.2 |  | Cc1ccc2c(OCCN3CCC(Cc4ccc5c(c4)NC(=O)CO5)CC3)cccc2n1 | 
1.26 nM | 0.3 | 50.1 nM | O=C1COc2ccc(OCC3CCN(CCOc4cccc5ncccc45)C3)cc2N1 (stereo not given) | 
2.51 nM | 0.4 | 100 nM | O=C1COc2ccc(OC3CCN(CCOc4cccc5ccccc45)CC3)cc2N1 | 
1.58 nM | 0.3 | 79.4 nM | O=C1COc2ccc(OCC3CCCN(CCOc4cccc5ncccc45)C3)cc2N1 (stereo not given) | 
6.31 nM | 0.5 | 39.8 nM | O=C1COc2ccc(OC3CCN(CCOc4cccc5cccnc45)CC3)cc2N1 | 
1.58 nM | 0.3 | 7.94 nM | N#Cc1cc2c(OCCN3CCC(Oc4ccc5c(c4)NC(=O)CO5)CC3)cccc2[nH]1 | 
10 nM | 0.2 | 31.6 nM | O=C1COc2ccc(CN3CCN(CCOc4cccc5ncccc45)CC3)cc2N1 | 
3.98 nM | 0.2 | 5.01 nM | O=C1COc2ccc(OC3CCN(CCOc4cccc5[nH]ccc45)CC3)cc2N1 | 
12.6 nM | 0.1 | 31.6 nM | O=C1COc2ccc(OC3CCN(CCOc4cccc5ncccc45)CC3)cc2N1 | 
1.26 nM | 0.2 | 6.31 nM | O=C1COc2ccc(CC3CCN(CCOc4cccc5ncccc45)CC3)cc2N1 | 

Further lines, the compound ahead of its results:

SMILES | Ki [1] | IA [2] | Ki [3] | Ki [4]
CC(COc1ccc2c(c1)NC(=O)CO2)NCC(O)COc1cccc2[nH]ccc12 (stereo in doubt; 1a) [listing 1 of 2 here] |  | 0.4 |  | 
O=C1COc2ccc(OCCNCCCOc3cccc4[nH]ccc34)cc2N1 | 1.58 nM | 0.6 | 79.4 nM | 1000 nM
O=C1COc2ccc(OC3CCN(CCOc4nccc5ccccc45)CC3)cc2N1 | 7.94 nM | 0.8 | 50.1 nM | 
CC(COc1ccc2c(c1)NC(=O)CO2)NCC(O)COc1cccc2[nH]ccc12 (stereo in doubt; 1d) [listing 1 of 2 here] |  |  | 316 nM | 
CC(COc1ccc2c(c1)NC(=O)CO2)NCC(O)COc1cccc2[nH]ccc12 (stereo in doubt; 1b) |  | 0.3 |  | 
CC(COc1ccc2c(c1)NC(=O)CO2)NCC(O)COc1cccc2[nH]ccc12 (stereo in doubt; 1d) [listing 2 of 2 here] |  | 0.2 |  | 
CC(COc1ccc2c(c1)NC(=O)CO2)NCC(O)COc1cccc2[nH]ccc12 (stereo in doubt; 1a) [listing 2 of 2 here] |  |  | 126 nM | 
CC(COc1ccc2c(c1)NC(=O)CO2)NCC(O)COc1cccc2[nH]ccc12 (stereo in doubt; 1) [listing 1 of 2 here] |  |  | 50.1 nM | 
CC(COc1ccc2c(c1)NC(=O)CO2)NCC(O)COc1cccc2[nH]ccc12 (stereo in doubt; 1c) [listing 1 of 2 here] |  | 0.3 |  | 
CC(COc1ccc2c(c1)NC(=O)CO2)NCC(O)COc1cccc2[nH]ccc12 (stereo in doubt; 1c) [listing 2 of 2 here] |  |  | 100 nM | 
CC(COc1ccc2c(c1)NC(=O)CO2)NCC(O)COc1cccc2[nH]ccc12 (stereo in doubt; 1) [listing 2 of 2 here] |  | 0.3 |  | 
